In ChEMBL document CHEMBL1149688, “Tetrapeptide inhibitors of the glutamate vesicular transporter (VGLUT)” (Bioorg Med Chem Lett, 2007):
Calls of active or inactive are those of the source. No cut-off for these calls is given here.

Tested on: VGLUT (Rattus norvegicus)
Experiment: Inhibition of [3H]glutamate uptake at VGLUT in rat brain synaptic vesicles relative to control; values are per cent of control
Set-up: concentration or dose not given beside the values

With CC[C@H](C)[C@@H](NC(=O)[C@@H](N)CCC(N)=O)C(=O)N[C@@H](CCC(=O)O)C(=O)N[C@@H](Cc1c[nH]c2ccccc12)C(=O)O as the molecule, how does the level, % of control read?
Its level, % of control is 69%.

For CC[C@H](C)[C@H](NC(=O)[C@@H](N)CCC(N)=O)C(=O)N[C@H](CCC(=O)O)C(=O)N[C@@H](Cc1c[nH]c2ccccc12)C(=O)O, which level, % of control is on record?
Its level, % of control is 82%.

For CC[C@H](C)[C@@H](NC(=O)[C@H](N)CCC(N)=O)C(=O)N[C@@H](CCC(=O)O)C(=O)N[C@H](Cc1c[nH]c2ccccc12)C(=O)O, which level, % of control is on record?
The level, % of control was 35%.

With NC(=O)C[C@H](NC(=O)[C@H](N)Cc1c[nH]c2ccccc12)C(=O)N[C@H](CCC(=O)O)C(=O)N[C@H](Cc1ccccc1)C(=O)O as the molecule, how does the level, % of control read?
Its level, % of control is 41%.

Which level, % of control does the source give for CC[C@H](C)[C@@H](NC(=O)[C@@H](N)CCC(N)=O)C(=O)N[C@H](CCC(=O)O)C(=O)N[C@H](Cc1c[nH]c2ccccc12)C(=O)O here?
Its level, % of control is 60%.

For CC[C@H](C)[C@@H](NC(=O)[C@H](N)CCC(N)=O)C(=O)N[C@H](CCC(=O)O)C(=O)N[C@H](Cc1c[nH]c2ccccc12)C(=O)O, which level, % of control is on record?
The level, % of control was 63%.

Which level, % of control does the source give for NC(=O)CCC(N)C(=O)NC(Cc1c[nH]c2ccccc12)C(=O)NC(CCC(=O)O)C(=O)NC(Cc1c[nH]c2ccccc12)C(=O)O (racemic) here?
Its level, % of control is 66%.

For NC(=O)CC(NC(=O)C(N)Cc1c[nH]c2ccccc12)C(=O)NC(CCC(=O)O)C(=O)NC(Cc1ccccc1)C(=O)O (racemic), which level, % of control is on record?
The level, % of control was 13%.

Which level, % of control does the source give for CC[C@H](C)[C@@H](NC(=O)[C@@H](N)CCC(N)=O)C(=O)N[C@@H](CCC(=O)O)C(=O)N[C@H](Cc1c[nH]c2ccccc12)C(=O)O here?
Its level, % of control is 28%.

For CCC(C)C(NC(=O)C(N)CCC(N)=O)C(=O)NC(CCC(=O)O)C(=O)NC(Cc1c[nH]c2ccccc12)C(=O)O (racemic), which level, % of control is on record?
The level, % of control was 38%.

Species: Rattus norvegicus
Experiment: Inhibition of v-ATPase activity in rat brain synaptic vesicles
Format: tissue-based

For NC(=O)CC(NC(=O)C(N)Cc1c[nH]c2ccccc12)C(=O)NC(CCC(=O)O)C(=O)NC(Cc1ccccc1)C(=O)O (racemic), which Activity is on record?
The Activity was “inactive”.

Which Activity does the source give for CCC(C)C(NC(=O)C(N)CCC(N)=O)C(=O)NC(CCC(=O)O)C(=O)NC(Cc1c[nH]c2ccccc12)C(=O)O (racemic) here?
Its Activity is “inactive”.

Tested on: not listed separately
Experiment: Inhibition of [3H]glutamate uptake at VGLUT in rat brain synaptic vesicles
Format: tissue-based
Summary of the method: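 Rat brain synaptic vesicles (approx. 0.1 mg protein) were incubated with ³H-L-glutamate (0.25 mM) and inhibitor over 0.01-5 mM, and the assay was started by adding substrate. IC50 values were taken from non-linear regression of sigmoidal dose-response curves and converted to Ki with the Cheng-Prusoff relationship, as mean ± s.e.m. (n = 3).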

For CC[C@H](C)[C@H](NC(=O)[C@H](N)CCC(N)=O)C(=O)N[C@H](CCC(=O)O)C(=O)N[C@@H](Cc1c[nH]c2ccccc12)C(=O)O, which IC50 is on record?
The IC50 was 864 µM.

And the Ki?
The Ki was 828 µM.
